Laboratory results as given in ChEMBL document CHEMBL1681705, “Optimisation of ITK inhibitors through successive iterative design cycles” (Bioorg Med Chem Lett, 2011).

Experiments:
[1] = biological target: Mitogen-activated protein kinase 1 (Homo sapiens) (UniProt P28482); assay: Inhibition of MAPK1 at 1 uM
Summary of the method: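 Single-point screen within a 108-kinase selectivity panel. Each kinase was tested with inhibitor at 0.1 and 1.0 micromolar, and activity was recorded as percent inhibition.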

[2] = biological target: Fibroblast growth factor receptor 3 (Homo sapiens) (UniProt P22607); assay: Inhibition of FGFR3 at 1 uM; values are per cent of control
[3] = biological target: Angiopoietin-1 receptor (Homo sapiens) (UniProt Q02763); assay: Inhibition of Tie2 at 1 uM; values are per cent of control
[4] = biological target: Ephrin type-A receptor 4 (Homo sapiens) (UniProt P54764); assay: Inhibition of EphA4 at 1 uM; values are per cent of control
[5] = biological target: 3-phosphoinositide-dependent protein kinase 1 (Homo sapiens) (UniProt O15530); assay: Inhibition of PDK1 at 1 uM; values are per cent of control
[6] = biological target: Serine/threonine-protein kinase N2 (Homo sapiens) (UniProt Q16513); assay: Inhibition of PRK2 at 1 uM; values are per cent of control
[7] = biological target: RAC-beta serine/threonine-protein kinase (Homo sapiens) (UniProt P31751); assay: Inhibition of PKBbeta at 1 uM; values are per cent of control
[8] = biological target: T1, Serine/threonine-protein kinase STK11 (Homo sapiens) (UniProt Q15831); assay: Inhibition of LKB1 at 1 uM; values are per cent of control
T1 sequence (whole entry): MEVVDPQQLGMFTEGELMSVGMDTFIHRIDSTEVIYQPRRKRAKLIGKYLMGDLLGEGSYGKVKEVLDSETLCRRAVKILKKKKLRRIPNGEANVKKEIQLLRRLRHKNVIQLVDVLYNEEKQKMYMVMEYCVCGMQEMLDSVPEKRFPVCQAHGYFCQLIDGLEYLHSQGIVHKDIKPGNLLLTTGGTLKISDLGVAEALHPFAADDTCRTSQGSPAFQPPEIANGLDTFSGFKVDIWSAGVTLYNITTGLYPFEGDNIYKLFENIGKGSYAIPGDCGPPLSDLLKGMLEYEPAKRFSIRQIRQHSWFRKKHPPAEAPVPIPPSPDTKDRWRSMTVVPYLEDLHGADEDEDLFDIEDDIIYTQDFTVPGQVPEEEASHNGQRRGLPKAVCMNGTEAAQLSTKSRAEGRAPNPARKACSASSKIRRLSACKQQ

[9] = biological target: Ephrin type-A receptor 2 (Homo sapiens) (UniProt P29317); assay: Inhibition of EphA2 at 1 uM; values are per cent of control
[10] = biological target: T2, Protein kinase C epsilon type (Homo sapiens) (UniProt Q02156); assay: Inhibition of PKCepsilon at 0.1 uM; values are per cent of control
T2 sequence (whole entry): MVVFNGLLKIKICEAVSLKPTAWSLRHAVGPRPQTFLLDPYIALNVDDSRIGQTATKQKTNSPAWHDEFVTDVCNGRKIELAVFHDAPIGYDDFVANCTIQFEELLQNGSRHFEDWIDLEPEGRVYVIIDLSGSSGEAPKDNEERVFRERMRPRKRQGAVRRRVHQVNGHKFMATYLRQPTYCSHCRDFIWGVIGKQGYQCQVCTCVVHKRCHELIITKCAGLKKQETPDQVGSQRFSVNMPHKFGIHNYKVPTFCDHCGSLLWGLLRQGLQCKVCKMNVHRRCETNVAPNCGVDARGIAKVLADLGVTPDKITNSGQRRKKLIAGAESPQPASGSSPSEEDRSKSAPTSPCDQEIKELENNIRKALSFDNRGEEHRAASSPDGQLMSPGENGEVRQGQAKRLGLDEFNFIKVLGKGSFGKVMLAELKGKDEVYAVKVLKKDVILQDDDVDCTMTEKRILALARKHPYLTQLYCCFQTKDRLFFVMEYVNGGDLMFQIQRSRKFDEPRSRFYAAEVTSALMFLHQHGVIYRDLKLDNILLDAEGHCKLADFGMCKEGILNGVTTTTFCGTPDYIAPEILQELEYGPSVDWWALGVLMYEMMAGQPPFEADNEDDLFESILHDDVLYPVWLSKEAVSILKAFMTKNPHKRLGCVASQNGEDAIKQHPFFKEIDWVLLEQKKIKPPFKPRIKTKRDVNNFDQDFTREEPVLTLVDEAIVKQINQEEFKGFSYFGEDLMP

[11] = biological target: Tyrosine-protein kinase HCK (Homo sapiens) (UniProt P08631); assay: Inhibition of Hck at 1 uM; values are per cent of control
[12] = biological target: Mast/stem cell growth factor receptor Kit (Homo sapiens) (UniProt P10721); assay: Inhibition of c-Kit at 0.1 uM; values are per cent of control
[13] = biological target: Protein kinase C theta type (Homo sapiens) (UniProt Q04759); assay: Inhibition of PKCtheta at 0.1 uM; values are per cent of control
[14] = biological target: Receptor-interacting serine/threonine-protein kinase 2 (Homo sapiens) (UniProt O43353); assay: Inhibition of RIPK2 at 0.1 uM; values are per cent of control
[15] = biological target: Protein-tyrosine kinase 2-beta (Homo sapiens) (UniProt Q14289); assay: Inhibition of Pyk2 at 1 uM; values are per cent of control
[16] = biological target: Receptor-type tyrosine-protein kinase FLT3 (Homo sapiens) (UniProt P36888); assay: Inhibition of Flt3 at 1 uM; values are per cent of control

Chain of Ephrin type-A receptor 2 (Homo sapiens) (P29317 whole entry): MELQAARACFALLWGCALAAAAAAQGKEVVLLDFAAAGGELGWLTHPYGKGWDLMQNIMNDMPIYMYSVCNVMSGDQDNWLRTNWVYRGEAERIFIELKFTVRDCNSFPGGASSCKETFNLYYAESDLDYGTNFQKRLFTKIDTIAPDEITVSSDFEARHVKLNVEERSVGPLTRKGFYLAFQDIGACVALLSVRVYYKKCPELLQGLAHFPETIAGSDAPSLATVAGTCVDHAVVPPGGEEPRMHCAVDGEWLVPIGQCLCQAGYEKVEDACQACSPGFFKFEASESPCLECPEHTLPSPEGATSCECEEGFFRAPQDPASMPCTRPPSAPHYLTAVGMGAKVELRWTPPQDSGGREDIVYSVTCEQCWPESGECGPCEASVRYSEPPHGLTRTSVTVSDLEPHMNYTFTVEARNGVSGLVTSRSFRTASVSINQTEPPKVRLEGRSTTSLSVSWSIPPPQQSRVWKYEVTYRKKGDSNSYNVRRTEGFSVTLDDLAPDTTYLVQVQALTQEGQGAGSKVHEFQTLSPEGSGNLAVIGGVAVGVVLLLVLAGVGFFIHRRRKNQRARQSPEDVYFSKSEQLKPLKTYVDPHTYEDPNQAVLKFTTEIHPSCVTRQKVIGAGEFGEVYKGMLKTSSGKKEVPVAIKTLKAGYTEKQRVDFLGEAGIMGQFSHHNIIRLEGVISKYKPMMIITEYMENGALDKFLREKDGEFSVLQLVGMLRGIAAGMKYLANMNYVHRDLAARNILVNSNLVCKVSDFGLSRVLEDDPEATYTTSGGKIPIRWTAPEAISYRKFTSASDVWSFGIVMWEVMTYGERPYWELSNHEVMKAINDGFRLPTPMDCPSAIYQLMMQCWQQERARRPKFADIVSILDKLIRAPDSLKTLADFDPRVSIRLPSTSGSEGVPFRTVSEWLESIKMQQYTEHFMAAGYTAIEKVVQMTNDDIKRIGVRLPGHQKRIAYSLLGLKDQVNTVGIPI
Chain of Ephrin type-A receptor 4 (Homo sapiens) (P54764 whole entry): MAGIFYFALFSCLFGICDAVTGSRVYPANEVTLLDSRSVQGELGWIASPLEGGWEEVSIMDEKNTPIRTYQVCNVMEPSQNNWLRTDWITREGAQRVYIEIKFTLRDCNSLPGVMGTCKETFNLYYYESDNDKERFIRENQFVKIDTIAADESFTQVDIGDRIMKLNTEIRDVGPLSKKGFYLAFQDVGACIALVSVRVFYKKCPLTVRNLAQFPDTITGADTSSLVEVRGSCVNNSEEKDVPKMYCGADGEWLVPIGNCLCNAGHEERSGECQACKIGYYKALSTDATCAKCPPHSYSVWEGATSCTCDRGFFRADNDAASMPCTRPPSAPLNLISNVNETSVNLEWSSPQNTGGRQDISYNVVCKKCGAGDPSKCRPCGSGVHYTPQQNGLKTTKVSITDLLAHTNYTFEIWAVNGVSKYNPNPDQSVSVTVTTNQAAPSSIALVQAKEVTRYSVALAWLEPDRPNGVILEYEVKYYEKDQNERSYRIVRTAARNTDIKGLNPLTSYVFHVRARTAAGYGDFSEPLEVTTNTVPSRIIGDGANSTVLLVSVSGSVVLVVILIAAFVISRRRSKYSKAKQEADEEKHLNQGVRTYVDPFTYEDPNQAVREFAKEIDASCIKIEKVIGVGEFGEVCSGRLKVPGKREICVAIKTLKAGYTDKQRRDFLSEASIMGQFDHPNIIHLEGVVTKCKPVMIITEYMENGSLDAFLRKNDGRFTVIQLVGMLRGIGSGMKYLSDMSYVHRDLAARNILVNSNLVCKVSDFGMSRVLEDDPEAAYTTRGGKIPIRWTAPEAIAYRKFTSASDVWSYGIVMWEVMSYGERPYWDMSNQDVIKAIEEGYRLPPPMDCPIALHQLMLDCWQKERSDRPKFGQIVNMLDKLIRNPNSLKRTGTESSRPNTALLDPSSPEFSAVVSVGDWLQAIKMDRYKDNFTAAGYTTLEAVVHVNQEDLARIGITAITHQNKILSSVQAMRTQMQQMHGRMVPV
Chain of Serine/threonine-protein kinase N2 (Homo sapiens) (Q16513 whole entry, looked up): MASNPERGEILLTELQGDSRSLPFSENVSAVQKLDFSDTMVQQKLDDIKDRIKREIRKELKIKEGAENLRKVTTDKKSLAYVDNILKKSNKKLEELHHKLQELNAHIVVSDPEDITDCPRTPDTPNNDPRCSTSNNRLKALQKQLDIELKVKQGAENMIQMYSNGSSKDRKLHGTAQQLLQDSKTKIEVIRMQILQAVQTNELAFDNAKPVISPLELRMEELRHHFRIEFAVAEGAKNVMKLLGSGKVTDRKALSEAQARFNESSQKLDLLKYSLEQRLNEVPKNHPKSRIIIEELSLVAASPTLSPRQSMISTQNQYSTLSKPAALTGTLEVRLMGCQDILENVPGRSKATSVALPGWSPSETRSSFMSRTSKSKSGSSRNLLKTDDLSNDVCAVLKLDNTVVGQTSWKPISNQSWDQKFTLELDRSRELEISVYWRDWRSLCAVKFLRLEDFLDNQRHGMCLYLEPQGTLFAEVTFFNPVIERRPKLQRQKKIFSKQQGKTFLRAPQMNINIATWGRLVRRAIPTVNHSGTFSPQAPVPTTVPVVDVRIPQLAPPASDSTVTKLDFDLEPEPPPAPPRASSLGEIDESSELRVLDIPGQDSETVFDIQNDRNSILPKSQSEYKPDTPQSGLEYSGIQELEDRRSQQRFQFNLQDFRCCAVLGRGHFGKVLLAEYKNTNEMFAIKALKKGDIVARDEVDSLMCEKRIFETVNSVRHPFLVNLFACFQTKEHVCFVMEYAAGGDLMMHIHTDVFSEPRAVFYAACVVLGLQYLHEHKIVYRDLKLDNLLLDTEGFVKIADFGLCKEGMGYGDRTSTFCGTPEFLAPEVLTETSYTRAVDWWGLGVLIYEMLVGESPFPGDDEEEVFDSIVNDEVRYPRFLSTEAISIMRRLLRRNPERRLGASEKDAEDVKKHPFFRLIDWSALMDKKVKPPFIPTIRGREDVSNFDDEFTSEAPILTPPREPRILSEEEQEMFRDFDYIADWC
Chain of Tyrosine-protein kinase HCK (Homo sapiens) (P08631 2-526 limits assumed): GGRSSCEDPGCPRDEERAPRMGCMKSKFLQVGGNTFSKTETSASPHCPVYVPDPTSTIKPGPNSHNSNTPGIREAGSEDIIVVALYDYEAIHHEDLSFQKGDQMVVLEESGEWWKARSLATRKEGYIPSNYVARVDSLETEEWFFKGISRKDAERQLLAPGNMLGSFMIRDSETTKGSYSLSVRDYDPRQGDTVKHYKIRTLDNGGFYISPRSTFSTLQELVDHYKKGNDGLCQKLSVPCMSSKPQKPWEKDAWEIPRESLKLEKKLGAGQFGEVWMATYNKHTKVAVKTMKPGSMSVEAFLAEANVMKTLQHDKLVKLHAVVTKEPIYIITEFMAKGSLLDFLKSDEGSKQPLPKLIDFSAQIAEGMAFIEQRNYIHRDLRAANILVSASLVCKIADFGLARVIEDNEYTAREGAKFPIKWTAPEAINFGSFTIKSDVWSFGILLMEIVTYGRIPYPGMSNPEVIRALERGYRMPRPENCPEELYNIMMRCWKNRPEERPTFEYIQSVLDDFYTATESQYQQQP
Chain of Fibroblast growth factor receptor 3 (Homo sapiens) (P22607 23-806 limits assumed): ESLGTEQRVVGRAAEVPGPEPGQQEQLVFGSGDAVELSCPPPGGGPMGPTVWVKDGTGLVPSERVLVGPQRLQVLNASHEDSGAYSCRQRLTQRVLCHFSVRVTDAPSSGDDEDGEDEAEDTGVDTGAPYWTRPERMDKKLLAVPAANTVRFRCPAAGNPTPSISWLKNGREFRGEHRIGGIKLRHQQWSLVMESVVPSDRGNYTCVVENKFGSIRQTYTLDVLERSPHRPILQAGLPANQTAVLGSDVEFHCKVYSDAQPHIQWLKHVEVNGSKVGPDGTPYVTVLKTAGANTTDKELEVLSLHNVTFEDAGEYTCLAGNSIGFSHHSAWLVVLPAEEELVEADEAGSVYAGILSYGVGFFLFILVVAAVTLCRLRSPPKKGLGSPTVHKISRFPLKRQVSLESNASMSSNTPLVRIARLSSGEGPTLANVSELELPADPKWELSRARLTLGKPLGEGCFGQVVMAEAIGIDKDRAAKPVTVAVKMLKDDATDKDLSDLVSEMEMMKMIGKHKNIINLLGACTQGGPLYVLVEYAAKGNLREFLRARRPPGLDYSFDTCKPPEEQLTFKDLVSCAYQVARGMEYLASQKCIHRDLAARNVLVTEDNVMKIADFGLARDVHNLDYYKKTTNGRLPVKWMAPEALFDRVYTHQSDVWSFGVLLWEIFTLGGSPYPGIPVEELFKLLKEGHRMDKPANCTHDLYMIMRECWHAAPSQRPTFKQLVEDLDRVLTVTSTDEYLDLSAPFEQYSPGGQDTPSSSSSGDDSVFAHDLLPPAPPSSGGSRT
Chain of 3-phosphoinositide-dependent protein kinase 1 (Homo sapiens) (O15530 whole entry, looked up): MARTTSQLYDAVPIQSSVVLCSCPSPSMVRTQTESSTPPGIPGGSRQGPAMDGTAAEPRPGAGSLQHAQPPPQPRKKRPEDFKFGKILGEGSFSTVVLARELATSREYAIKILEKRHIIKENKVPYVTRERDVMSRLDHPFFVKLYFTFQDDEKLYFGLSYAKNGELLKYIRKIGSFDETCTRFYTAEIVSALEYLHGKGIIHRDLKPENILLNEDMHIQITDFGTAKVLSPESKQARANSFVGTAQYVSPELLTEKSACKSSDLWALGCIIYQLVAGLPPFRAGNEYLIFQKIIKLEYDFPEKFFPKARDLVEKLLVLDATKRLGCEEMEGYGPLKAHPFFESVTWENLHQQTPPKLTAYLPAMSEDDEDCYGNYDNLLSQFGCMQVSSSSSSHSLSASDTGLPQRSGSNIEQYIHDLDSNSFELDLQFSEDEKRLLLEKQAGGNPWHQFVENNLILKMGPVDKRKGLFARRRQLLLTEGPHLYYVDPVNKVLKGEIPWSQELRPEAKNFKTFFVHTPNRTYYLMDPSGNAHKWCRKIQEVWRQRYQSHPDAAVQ

inhibition [1] [%] | residual activity [2] [%] | residual activity [3] [%] | residual activity [4] [%] | residual activity [5] [%] | residual activity [6] [%] | residual activity [7] [%] | residual activity [8] [%] | residual activity [9] [%] | residual activity [10] [%] | residual activity [11] [%] | residual activity [12] [%] | residual activity [13] [%] | residual activity [14] [%] | residual activity [15] [%] | residual activity [16] [%] | SMILES
64 | 1 | 1 | 72 | 10 | 49 | 88 | 98 | 13 | 30 | 0 | 92 | 74 | 87 | 8 | 10 | Cc1ccc2cc(-c3n[nH]c4ccc(NC5CCNC5)cc34)[nH]c2c1 (configuration not stated)
84 | -3 | 8 | 68 | 40 | 3 | 85 | 101 | 7 | 86 | 7 | 143 | 45 | 94 | 10 | 0 | Cc1ccc2cc(-c3n[nH]c4ccc(NC5CCN(Cc6ccccc6)CC5)cc34)[nH]c2c1
